Consider 1 molecule from PubChem BioAssay AID588421 (The Scripps Research Institute Molecular Screening Center, 2011).

The experiment deals with Protein-arginine deiminase type-4 (Homo sapiens) (UniProt Q9UM07). Kind of experiment: recombinant human PAD4 inhibitors – biochemical, BAEE substrate, citrulline absorbance, 0-500 µM range, late-stage follow-up (AID 588421). To be noted: recombinant PAD4, BAEE citrulline colorimetric absorbance. The method in brief:
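Material: recombinant PAD4 enzyme. Quantity: PAD4 enzyme at 0.2 µM. Medium: Tris buffer at pH 7.6 with 10 mM CaCl2 and 2 mM DTT. Reagent: 10 mM BAEE. Times: 15 min preincubation (37 °C), 15 min reaction. Signal: citrulline absorbance, 540 nm. Measure: IC50 from fitted fractional PAD4 activity, citrulline standard curve.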

Structures are written as SMILES. Activity calls are given as the source filed them.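 Rule for the calls: active = IC50 at or below 1 µM; inactive = the rest.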

Sequence of Protein-arginine deiminase type-4 (Homo sapiens) (Q9UM07 whole entry, looked up): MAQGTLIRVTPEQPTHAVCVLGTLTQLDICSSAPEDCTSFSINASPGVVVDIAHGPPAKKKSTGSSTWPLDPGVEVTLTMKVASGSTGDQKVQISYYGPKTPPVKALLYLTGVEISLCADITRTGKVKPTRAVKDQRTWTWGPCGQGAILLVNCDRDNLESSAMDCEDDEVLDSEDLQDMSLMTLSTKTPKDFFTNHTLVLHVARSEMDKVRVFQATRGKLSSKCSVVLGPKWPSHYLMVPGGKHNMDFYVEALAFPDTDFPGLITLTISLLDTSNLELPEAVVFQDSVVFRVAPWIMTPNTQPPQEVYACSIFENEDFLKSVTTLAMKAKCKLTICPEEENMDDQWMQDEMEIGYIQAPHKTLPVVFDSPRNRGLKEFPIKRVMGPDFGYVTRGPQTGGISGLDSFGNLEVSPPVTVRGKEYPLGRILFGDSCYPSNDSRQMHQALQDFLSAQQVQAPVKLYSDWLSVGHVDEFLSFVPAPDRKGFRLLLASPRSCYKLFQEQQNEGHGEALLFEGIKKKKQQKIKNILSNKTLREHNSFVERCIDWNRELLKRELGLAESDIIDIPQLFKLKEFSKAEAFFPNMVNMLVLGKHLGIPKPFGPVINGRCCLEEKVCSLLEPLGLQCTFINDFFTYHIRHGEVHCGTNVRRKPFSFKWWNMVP

As to `COC(=O)c1nc(C(=O)OC)c(NC(C)=O)c(-c2ccccc2Br)c1C`, the IC50 entry was “inactive”.
